Tests used:
[1] = biological target: Casein kinase II subunit alpha' (Homo sapiens) (UniProt P19784); assay: Inhibition of recombinant full length human GST-tagged CSNK2A2 expressed in baculovirus expression system at 1 uM relative to control
In short: (§1)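 Forty-kinase selectivity panel; each compound tested at a single 1 µM concentration in the presence of 1 mM ATP; result given as percent inhibition.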

[2] = biological target: Mitogen-activated protein kinase 1 (Homo sapiens) (UniProt P28482); assay: Inhibition of recombinant full length human GST-tagged MAPK1 expressed in Escherichia coli at 1 uM relative to control; in short: as §1
[3] = biological target: Serine/threonine-protein kinase Chk2 (Homo sapiens) (UniProt O96017); assay: Inhibition of recombinant full length human His-tagged CHEK2 expressed in baculovirus expression system at 1 uM relative to control; in short: as §1
[4] = biological target: Rho-associated protein kinase 1 (Homo sapiens) (UniProt Q13464); assay: Inhibition of recombinant human GST-tagged ROCK1 (1 to 535 residues) expressed in baculovirus expression system at 1 uM relative to control; in short: as §1
[5] = biological target: Calcium/calmodulin-dependent protein kinase type II subunit alpha (Homo sapiens) (UniProt Q9UQM7); assay: Inhibition of recombinant full length human His-tagged CAMK2A expressed in baculovirus expression system at 1 uM relative to control; in short: as §1
[6] = biological target: Proto-oncogene tyrosine-protein kinase Src (Homo sapiens) (UniProt P12931); assay: Inhibition of recombinant human full length His-tagged SRC expressed in baculovirus expression system at 1 uM relative to control; in short: as §1
[7] = Lipophilicity, log D at pH 7.4 by shake flask method; settings: buffer
[8] = biological target: T1, Serine/threonine-protein kinase Chk1 (Homo sapiens) (UniProt O14757); assay: Inhibition of recombinant full length human His-tagged CHEK1 expressed in baculovirus expression system at 1 uM relative to control; in short: as §1
T1 sequence (whole entry): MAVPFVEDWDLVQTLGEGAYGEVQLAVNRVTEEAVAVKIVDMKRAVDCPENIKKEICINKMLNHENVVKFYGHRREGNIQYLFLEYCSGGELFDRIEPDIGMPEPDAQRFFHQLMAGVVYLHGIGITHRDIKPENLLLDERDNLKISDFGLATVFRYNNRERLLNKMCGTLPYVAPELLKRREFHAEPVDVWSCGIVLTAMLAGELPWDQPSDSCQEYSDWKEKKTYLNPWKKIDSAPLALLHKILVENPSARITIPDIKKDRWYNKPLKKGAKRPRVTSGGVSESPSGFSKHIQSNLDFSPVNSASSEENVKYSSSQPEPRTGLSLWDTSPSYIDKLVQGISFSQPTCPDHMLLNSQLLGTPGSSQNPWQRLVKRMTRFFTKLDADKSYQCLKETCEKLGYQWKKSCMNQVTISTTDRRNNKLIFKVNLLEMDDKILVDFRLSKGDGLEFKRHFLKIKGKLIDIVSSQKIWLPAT

[9] = biological target: Serine/threonine-protein kinase 26 (Homo sapiens) (UniProt Q9P289); assay: Inhibition of recombinant human full length GST-tagged MST4 expressed in baculovirus expression system at 1 uM relative to control; in short: as §1
[10] = biological target: Protein kinase C beta type (Homo sapiens) (UniProt P05771); assay: Inhibition of recombinant human full length GST-tagged PRKCB2 expressed in insect cells at 1 uM relative to control; in short: as §1
[11] = biological target: Insulin receptor (Homo sapiens) (UniProt P06213); assay: Inhibition of recombinant human GST-tagged INSR cytoplasmic domain expressed in baculovirus expression system at 1 uM relative to control; in short: as §1
[12] = biological target: Glycogen synthase kinase-3 beta (Homo sapiens) (UniProt P49841); assay: Inhibition of recombinant human full length His-tagged GSK3beta expressed in baculovirus expression system at 1 uM relative to control; in short: as §1
[13] = biological target: Epidermal growth factor receptor (Homo sapiens) (UniProt P00533); assay: Inhibition of recombinant human GST-tagged EGFR cytoplasmic domain expressed in baculovirus expression system at 1 uM relative to control; in short: as §1
[14] = biological target: Myosin light chain kinase 2, skeletal/cardiac muscle (Homo sapiens) (UniProt Q9H1R3); assay: Inhibition of recombinant human full length GST-tagged MYLK2 expressed in baculovirus expression system at 1 uM relative to control; in short: as §1
[15] = biological target: High affinity nerve growth factor receptor (Homo sapiens) (UniProt P04629); assay: Inhibition of recombinant human His-tagged NTRK1 (526 to 838 residues) expressed in baculovirus expression system at 1 uM relative to control; in short: as §1
[16] = biological target: Mitogen-activated protein kinase kinase kinase kinase 4 (Homo sapiens) (UniProt O95819); assay: Inhibition of recombinant human GST-tagged MAP4K4 (1 to 328 residues) expressed in baculovirus expression system at 1 uM relative to control; in short: as §1
[17] = biological target: Mitogen-activated protein kinase 14 (Homo sapiens) (UniProt Q16539); assay: Inhibition of recombinant full length human GST-tagged MAPK14 expressed in Escherichia coli at 1 uM relative to control; in short: as §1
[18] = biological target: T2, Aurora kinase A (Homo sapiens) (UniProt O14965); assay: Inhibition of recombinant full length human His-tagged AURKA expressed in baculovirus expression system at 1 uM relative to control; in short: as §1
T2 sequence (whole entry): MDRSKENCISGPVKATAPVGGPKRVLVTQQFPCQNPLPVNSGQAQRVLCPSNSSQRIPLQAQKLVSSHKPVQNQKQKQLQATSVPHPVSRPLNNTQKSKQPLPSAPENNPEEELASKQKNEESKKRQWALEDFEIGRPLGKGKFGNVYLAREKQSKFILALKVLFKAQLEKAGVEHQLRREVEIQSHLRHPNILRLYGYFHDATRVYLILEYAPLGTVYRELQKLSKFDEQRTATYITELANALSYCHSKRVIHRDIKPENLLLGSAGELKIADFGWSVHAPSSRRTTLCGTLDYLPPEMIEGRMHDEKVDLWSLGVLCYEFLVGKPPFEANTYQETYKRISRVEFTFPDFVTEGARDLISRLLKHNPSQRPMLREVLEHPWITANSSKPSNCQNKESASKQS

[19] = biological target: Serine/threonine-protein kinase pim-2 (Homo sapiens) (UniProt Q9P1W9); assay: Inhibition of recombinant human full length GST-tagged PIM2 expressed in baculovirus expression system at 1 uM relative to control; in short: as §1
[20] = biological target: Hepatocyte growth factor receptor (Homo sapiens) (UniProt P08581); assay: Inhibition of recombinant human His-tagged c-Met cytoplasmic domain expressed in baculovirus expression system at 1 uM relative to control; in short: as §1
[21] = biological target: Ephrin type-A receptor 2 (Homo sapiens) (UniProt P29317); assay: Inhibition of recombinant human GST-tagged EPHA2 cytoplasmic domain expressed in baculovirus expression system at 1 uM relative to control; in short: as §1
Sequence of Ephrin type-A receptor 2 (Homo sapiens) (P29317 whole entry, the tested form may be a part): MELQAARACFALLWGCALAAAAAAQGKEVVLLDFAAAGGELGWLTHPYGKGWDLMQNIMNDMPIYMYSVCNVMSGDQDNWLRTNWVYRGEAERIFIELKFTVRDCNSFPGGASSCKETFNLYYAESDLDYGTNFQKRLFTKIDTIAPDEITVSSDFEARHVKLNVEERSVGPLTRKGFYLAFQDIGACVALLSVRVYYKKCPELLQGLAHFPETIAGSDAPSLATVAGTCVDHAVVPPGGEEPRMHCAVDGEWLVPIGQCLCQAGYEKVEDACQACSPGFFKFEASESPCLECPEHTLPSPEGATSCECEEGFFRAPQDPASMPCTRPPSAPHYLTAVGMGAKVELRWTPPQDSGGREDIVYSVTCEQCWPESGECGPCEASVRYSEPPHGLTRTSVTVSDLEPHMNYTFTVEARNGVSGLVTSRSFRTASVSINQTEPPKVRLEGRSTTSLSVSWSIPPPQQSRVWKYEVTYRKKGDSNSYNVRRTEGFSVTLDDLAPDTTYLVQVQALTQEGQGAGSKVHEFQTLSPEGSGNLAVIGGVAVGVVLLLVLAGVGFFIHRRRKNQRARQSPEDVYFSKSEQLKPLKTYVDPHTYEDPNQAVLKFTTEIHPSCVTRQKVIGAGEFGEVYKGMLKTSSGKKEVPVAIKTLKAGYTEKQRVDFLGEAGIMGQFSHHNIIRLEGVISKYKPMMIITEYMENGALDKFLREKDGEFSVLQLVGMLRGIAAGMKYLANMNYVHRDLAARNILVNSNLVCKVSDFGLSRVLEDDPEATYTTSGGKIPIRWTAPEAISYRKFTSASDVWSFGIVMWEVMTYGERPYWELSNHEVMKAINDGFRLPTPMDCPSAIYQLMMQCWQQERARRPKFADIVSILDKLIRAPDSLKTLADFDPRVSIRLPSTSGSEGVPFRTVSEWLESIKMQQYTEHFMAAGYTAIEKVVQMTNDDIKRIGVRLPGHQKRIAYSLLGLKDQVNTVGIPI

Sequence of Rho-associated protein kinase 1 (Homo sapiens) (Q13464 2-1354 limits assumed): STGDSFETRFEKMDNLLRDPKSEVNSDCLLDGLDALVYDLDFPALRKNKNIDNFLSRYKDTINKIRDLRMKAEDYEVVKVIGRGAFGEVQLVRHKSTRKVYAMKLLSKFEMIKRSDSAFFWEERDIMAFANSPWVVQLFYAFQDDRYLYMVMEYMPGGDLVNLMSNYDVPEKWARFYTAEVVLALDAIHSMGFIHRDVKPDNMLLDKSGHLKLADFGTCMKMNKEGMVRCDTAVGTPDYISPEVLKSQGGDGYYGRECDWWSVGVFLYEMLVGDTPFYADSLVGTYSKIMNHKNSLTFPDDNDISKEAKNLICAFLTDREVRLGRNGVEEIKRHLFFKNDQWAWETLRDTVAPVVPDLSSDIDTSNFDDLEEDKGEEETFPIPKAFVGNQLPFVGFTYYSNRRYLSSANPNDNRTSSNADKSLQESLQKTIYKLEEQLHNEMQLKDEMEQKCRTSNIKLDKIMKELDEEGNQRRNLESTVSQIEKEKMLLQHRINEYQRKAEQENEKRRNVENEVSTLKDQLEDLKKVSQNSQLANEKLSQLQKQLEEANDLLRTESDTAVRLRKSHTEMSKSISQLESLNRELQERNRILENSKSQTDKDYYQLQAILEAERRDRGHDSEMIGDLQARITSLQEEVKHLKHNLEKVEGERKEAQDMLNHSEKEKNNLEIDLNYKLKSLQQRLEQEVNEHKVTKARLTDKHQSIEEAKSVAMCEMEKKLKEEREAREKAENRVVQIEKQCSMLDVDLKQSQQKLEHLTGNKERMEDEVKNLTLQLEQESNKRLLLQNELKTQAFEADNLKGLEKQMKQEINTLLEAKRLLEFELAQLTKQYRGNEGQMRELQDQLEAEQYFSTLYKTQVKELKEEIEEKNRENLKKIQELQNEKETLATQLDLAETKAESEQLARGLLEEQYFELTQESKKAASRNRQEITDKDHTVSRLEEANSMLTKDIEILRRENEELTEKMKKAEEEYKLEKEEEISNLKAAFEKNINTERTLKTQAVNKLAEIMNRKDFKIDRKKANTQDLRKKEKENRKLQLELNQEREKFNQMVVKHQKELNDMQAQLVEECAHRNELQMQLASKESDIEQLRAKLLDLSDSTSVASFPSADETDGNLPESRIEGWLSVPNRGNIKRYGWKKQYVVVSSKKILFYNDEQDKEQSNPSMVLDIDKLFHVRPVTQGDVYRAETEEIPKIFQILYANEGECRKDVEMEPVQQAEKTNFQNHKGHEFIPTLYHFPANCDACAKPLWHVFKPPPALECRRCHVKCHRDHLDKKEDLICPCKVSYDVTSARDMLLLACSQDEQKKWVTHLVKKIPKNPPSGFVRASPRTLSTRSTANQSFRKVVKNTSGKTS
Sequence of Mitogen-activated protein kinase 1 (Homo sapiens) (P28482 whole entry): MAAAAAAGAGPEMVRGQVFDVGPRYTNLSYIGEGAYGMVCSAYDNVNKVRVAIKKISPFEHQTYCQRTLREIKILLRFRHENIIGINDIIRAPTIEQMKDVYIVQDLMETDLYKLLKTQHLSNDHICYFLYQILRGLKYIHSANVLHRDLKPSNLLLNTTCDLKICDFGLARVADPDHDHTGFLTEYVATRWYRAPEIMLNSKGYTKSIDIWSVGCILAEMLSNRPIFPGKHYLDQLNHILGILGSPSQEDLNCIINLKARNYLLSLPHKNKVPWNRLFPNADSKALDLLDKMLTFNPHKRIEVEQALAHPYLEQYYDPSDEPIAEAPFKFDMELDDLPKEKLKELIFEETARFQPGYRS
Sequence of Hepatocyte growth factor receptor (Homo sapiens) (P08581 whole entry, the tested form may be a part): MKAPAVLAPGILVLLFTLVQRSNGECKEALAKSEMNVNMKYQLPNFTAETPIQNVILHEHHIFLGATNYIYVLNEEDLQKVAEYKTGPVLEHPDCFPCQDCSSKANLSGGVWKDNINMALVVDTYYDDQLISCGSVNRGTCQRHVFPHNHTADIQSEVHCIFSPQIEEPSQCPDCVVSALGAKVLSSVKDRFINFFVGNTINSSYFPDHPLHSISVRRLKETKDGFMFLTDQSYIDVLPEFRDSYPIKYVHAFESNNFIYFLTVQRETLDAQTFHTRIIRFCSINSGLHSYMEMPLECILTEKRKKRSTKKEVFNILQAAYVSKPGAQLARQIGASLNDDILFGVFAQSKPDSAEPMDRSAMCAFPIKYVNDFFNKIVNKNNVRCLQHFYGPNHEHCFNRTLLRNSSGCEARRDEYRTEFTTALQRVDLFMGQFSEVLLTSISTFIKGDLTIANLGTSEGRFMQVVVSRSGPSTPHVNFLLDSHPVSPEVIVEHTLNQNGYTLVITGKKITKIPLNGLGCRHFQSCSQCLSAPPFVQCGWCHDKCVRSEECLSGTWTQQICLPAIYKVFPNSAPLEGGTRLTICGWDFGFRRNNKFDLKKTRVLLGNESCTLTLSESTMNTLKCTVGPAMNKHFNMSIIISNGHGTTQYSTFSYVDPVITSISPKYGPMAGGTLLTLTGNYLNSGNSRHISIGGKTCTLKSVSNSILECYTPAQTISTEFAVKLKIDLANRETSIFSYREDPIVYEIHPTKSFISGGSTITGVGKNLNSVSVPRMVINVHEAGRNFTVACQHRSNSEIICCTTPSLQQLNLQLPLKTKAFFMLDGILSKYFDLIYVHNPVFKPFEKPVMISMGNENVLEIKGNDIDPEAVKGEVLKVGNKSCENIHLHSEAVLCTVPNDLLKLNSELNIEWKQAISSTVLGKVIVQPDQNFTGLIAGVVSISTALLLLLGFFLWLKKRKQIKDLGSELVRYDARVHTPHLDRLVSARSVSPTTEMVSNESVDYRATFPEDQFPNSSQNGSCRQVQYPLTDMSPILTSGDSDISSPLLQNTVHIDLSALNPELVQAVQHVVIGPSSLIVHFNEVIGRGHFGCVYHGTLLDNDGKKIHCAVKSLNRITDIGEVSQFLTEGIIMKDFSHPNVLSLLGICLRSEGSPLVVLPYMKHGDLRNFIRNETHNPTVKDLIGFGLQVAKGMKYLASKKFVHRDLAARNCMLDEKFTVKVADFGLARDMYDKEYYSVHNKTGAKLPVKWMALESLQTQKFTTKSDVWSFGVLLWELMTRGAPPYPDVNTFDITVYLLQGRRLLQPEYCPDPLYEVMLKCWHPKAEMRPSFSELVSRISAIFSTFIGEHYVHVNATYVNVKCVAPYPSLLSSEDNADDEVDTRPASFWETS
Sequence of Myosin light chain kinase 2, skeletal/cardiac muscle (Homo sapiens) (Q9H1R3 whole entry, the tested form may be a part): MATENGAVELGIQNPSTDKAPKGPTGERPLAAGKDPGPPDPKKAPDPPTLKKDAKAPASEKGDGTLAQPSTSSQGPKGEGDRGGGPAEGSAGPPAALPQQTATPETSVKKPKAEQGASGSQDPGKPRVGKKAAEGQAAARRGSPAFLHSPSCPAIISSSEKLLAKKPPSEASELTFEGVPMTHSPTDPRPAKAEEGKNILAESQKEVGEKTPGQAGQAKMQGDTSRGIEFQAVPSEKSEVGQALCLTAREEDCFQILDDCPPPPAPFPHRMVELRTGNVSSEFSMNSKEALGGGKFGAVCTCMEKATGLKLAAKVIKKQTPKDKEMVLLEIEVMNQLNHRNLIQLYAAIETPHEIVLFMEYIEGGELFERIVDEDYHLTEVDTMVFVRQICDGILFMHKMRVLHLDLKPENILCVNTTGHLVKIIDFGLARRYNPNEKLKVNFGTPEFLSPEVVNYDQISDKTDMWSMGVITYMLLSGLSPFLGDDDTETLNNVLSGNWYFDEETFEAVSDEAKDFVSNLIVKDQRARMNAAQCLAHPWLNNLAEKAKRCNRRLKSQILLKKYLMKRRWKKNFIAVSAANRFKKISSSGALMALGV
Sequence of Glycogen synthase kinase-3 beta (Homo sapiens) (P49841 whole entry, looked up, the tested form may be a part): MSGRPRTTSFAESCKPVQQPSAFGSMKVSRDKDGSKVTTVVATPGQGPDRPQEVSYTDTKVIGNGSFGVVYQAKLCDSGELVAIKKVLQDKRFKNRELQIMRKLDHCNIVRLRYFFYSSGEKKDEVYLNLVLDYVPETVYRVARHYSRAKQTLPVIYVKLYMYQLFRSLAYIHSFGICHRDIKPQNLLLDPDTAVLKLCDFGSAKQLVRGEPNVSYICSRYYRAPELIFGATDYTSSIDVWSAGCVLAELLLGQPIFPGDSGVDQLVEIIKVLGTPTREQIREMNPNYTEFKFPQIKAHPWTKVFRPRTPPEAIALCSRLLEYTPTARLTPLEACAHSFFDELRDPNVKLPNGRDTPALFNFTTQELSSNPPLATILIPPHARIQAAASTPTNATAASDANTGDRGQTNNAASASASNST

SMILES	inhibition [1] [%]	inhibition [2] [%]	inhibition [3] [%]	inhibition [4] [%]	inhibition [5] [%]	inhibition [6] [%]	logD [7]	inhibition [8] [%]	inhibition [9] [%]	inhibition [10] [%]	inhibition [11] [%]	inhibition [12] [%]	inhibition [13] [%]	inhibition [14] [%]	inhibition [15] [%]	inhibition [16] [%]	inhibition [17] [%]	inhibition [18] [%]	inhibition [19] [%]	inhibition [20] [%]	other results
COc1ccc(S(C)(=O)=O)cc1C(=O)Nc1cccc(-c2nncn2C(C)C)n1	5	6	48	1	-3	3	1.3	1	14	5	2	-1	-3	0	12	12	10	11	2	7	inhibition [21]: 0%
COc1cc(C)c(C(N)=O)cc1C(=O)Nc1cccc(-c2nncn2C(C)C)n1	1	20	76	5	6	8	1.6	17	59	3	-2	7	-3	0	5	85	7	2	0	11	inhibition [21]: 1%
COc1ccc(C(N)=O)cc1C(=O)Nc1cccc(-c2nncn2C(C)C)n1	0	19	45	11	6	7	1.5	34	35	9	6	0	2	7	12	18	4	3	-1	5	inhibition [21]: -1%
COc1cc(C)c(S(N)(=O)=O)cc1C(=O)Nc1cccc(-c2nncn2C(C)C)n1	6	3	87	-3	13	1	1.6	8	17	9	-2	6	6	7	-1	44	4	5	3	-6	inhibition [21]: -1%
COc1ccc(S(N)(=O)=O)cc1C(=O)Nc1cccc(-c2nncn2C(C)C)n1	-1	8	73	7	12	4	1.2 to 1.3	-4	10	12	-1	0	-4	1	20	18	19	-4	2	7	inhibition [21]: 0%
COc1cc(C)c(S(C)(=O)=O)cc1C(=O)Nc1cccc(-c2nncn2C(C)C)n1	3	2	76	11	3	-1	1.7	2	14	12	0	3	0	3	-3	20	1	-1	5	-6	inhibition [21]: 0%
